PMC3700807 (Planta medica, 2011)
≈ marks a conversion by molar mass, not a printed value. Where two headings read alike, the source gives them in different places.

Columns and labels:
[1] = test system: Plasmodium falciparum W2 (chloroquine-resistant clone); test: In vitro antiplasmodial assay; format: cell-based
[2] = test system: Plasmodium falciparum D6 (chloroquine-sensitive clone); test: In vitro antiplasmodial assay; format: cell-based
[3] = test system: Leishmania donovani axenic amastigotes; test: Antileishmanial assay, axenic amastigotes; format: cell-based; conditions: for IC90: Leishmania donovani, 72 h, read-out: Leishmania donovani Axenic Amastigotes IC90
[4] = test system: Plasmodium falciparum W2 (chloroquine-resistant clone); conditions: data reported previously; cited from earlier work
[5] = test system: Plasmodium falciparum D6 (chloroquine-sensitive clone); conditions: data reported previously; cited from earlier work
VERO cells [6] = conditions: VERO cells cytotoxicity; data reported previously; cited from earlier work
[7] = Cytotoxicity to PMA transformed THP1 cells; format: cell-based; conditions: human, PMA transformed THP1 cells
[8] = test system: Leishmania donovani promastigotes; test: Antileishmanial assay, promastigotes; format: cell-based; conditions: for IC90: Leishmania donovani, 72 h, read-out: Leishmania donovani Promastigotes IC90
[9] = test system: Leishmania donovani amastigotes in THP1 macrophage cultures; test: Antileishmanial macrophage-amastigote assay; format: cell-based; conditions: mean ± S.D. of three observations; for IC50: Leishmania donovani, THP-1, read-out: Leishmania donovani Macrophage-Amastigotes IC50, amastigotes in THP1 macrophage cultures
[10] = test system: Cryptococcus neoformans (ATCC 90113); test: Antimicrobial susceptibility assay, C. neoformans; format: cell-based
Method in brief: (§1)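 Yeasts were tested by a modified CLSI broth-dilution method, with growth monitored by optical density. Amphotericin B was the drug control in each assay. IC50 (50% inhibition vs controls) was curve-fitted from duplicate readings. MIC is the lowest concentration allowing no detectable growth. For MFC, 5 μL from each clear well was plated on agar and incubated until growth was seen.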

VERO cells [11] = test: Cytotoxicity to VERO cells; format: cell-based
C. glabrata (ATCC 90030) = test: Antimicrobial susceptibility assay, C. glabrata; format: cell-based; conditions: highest test concentration 20 μg/mL
Method in brief: as §1

[12] = test system: Mycobacterium intracellulare (ATCC 23068); test: Antimicrobial susceptibility assay, M. intracellulare; format: cell-based; conditions: highest test concentration 20 μg/mL
Method in brief: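 Mycobacterium intracellulare (ATCC 23068) was tested by a modified broth susceptibility method, with growth detected in medium containing 5% Alamar Blue. IC50 was fitted against untreated controls from duplicate readings. MIC was taken as the lowest concentration with no detectable growth. For MBC, clear wells were subcultured onto agar and incubated until growth appeared. Ciprofloxacin was included as the drug control in each assay.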

[13] = test system: Candida albicans (ATCC 90028); test: Antimicrobial susceptibility assay, C. albicans; format: cell-based
Method in brief: as §1

C. krusei (ATCC 6258) = test: Antimicrobial susceptibility assay, C. krusei; format: cell-based; conditions: highest test concentration 20 μg/mL
Method in brief: as §1

Transformed THP1 cells = test: Cytotoxicity to PMA transformed THP1 cells; format: cell-based
[14] = test system: methicillin-resistant S aureus (MRSA, ATCC 33591); test: Antimicrobial susceptibility assay, MRSA; format: cell-based, Staphylococcus aureus; conditions: highest test concentration 20 μg/mL
Method in brief: (§2)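 Bacteria were tested by a modified CLSI broth-dilution method, with growth read as optical density. Ciprofloxacin was the drug control in each assay. IC50 (50% inhibition relative to controls) was fitted from duplicate readings. MIC is the lowest concentration with no detectable growth. For MBC, 5 μL from each clear well was transferred to agar and incubated until growth appeared.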

[15] = test system: Staphylococcus aureus (ATCC 29213); test: Antimicrobial susceptibility assay, S. aureus; format: cell-based; conditions: highest test concentration 20 μg/mL
Method in brief: as §2

[16] = test system: Aspergillus fumigatus (ATCC 204305); test: Antimicrobial susceptibility assay, A. fumigatus; format: cell-based
Method in brief: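 Broth-dilution susceptibility test in medium with 5% Alamar Blue for growth detection. Amphotericin B was the drug control in each assay. IC50 (50% inhibition vs controls) was curve-fitted from duplicate readings. MIC is the lowest concentration with no detectable growth. For MFC, 5 μL from each clear well was moved to agar and incubated until growth appeared.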

[17] = 37 °C, 72 hours, mean ± S.D. of three observations
[18] = highest test concentration 20 μg/mL
[19] = 26 °C, 72 hours, mean ± S.D. of three observations
[20] = amastigotes in THP1 macrophage cultures

Question: What does the source list for `C[C@@H]1CC[C@H]2[C@@H](C)C(=O)O[C@@H]3O[C@@]4(C)CC[C@@H]1[C@]32OO4` [Artemisinin]?
Answer: IC50 ([1]; Plasmodium falciparum, W2, read-out: P. falciparum W2 IC50): 0.017 µg/mL (≈ 0.0602 µM); IC50 ([2]; Plasmodium falciparum, D6, read-out: P. falciparum D6 IC50): 0.016 µg/mL (≈ 0.0567 µM)

Question: What does the source list for `C[C@@H]1N[C@H](CCCCCCCCCCc2cc(CCCCCCCCCC[C@@H]3CC[C@H](O)[C@@H](C)N3)c3[n+](c2)CCC3)CC[C@H]1O` [Compound 2, prosopilosidine]?
Answer: IC90 [3]: 25.4 ± 5.3 µg/mL; P. falciparum W2 IC50 [4]: 0.095 ± 0.002 µg/mL; P. falciparum D6 IC50 [5]: 0.039 ± 0.002 µg/mL; VERO IC50 (VERO cells [6]): >23.8 µg/mL; IC50 [7]: 9.49 ± 2.25 µg/mL; IC90 [7]: > 20 µg/mL; IC90 [8]: 4.17 ± 0.54 µg/mL; IC50 [9]: 3.23 ± 0.54 µg/mL

Question: Which “Leishmania donovani Axenic Amastigotes IC50” value [3, 17] does the source give for `C[C@@H]1N[C@H](CCCCCCCCCCc2cc(CCCCCCCCCC[C@@H]3CC[C@H](O)[C@H](C)N3)c3[n+](c2)CCC3)CC[C@@H]1O` [Compound 7, juliprosine] here?
Answer: 2.58 ± 0.37 µg/mL

Question: What about the “Leishmania donovani Axenic Amastigotes IC90” value [3, 17] of the same molecule?
Answer: 29.8 ± 4.3 µg/mL

Question: What about the “P. falciparum W2 IC50” value ([1]; chloroquine-resistant clone W2) of the same molecule?
Answer: 0.15 ± 0.06 µg/mL

Question: What about the “C. neoformans IC50” value [10, 18] of the same molecule?
Answer: 0.17 µg/mL

Question: What about the “C. neoformans MFC” value [10, 18] of the same molecule?
Answer: 0.63 µg/mL

Question: What about the “C. neoformans MIC” value [10, 18] of the same molecule?
Answer: 0.63 µg/mL

Question: And the “VERO IC50” value (VERO cells [11])?
Answer: >23.8 µg/mL

Question: What about the “C. glabrata IC50” value (C. glabrata (ATCC 90030)) of the same molecule?
Answer: -/-/- ((-) = Not active at the highest test concentration of 20 μg/mL)

Question: What about the “C. glabrata MFC” value (C. glabrata (ATCC 90030)) of the same molecule?
Answer: -/-/- ((-) = Not active at the highest test concentration of 20 μg/mL)

Question: And the “C. glabrata MIC” value (C. glabrata (ATCC 90030))?
Answer: -/-/- ((-) = Not active at the highest test concentration of 20 μg/mL)

Question: What about the “M. intracellulare IC50” value [12] of the same molecule?
Answer: 0.80 µg/mL

Question: And the “M. intracellulare MBC” value [12]?
Answer: 5 µg/mL

Question: And the “M. intracellulare MIC” value [12]?
Answer: 1.25 µg/mL

Question: What about the “C. albicans IC50” value [13, 18] of the same molecule?
Answer: -/-/- ((-) = Not active at the highest test concentration of 20 μg/mL)

Question: What about the “C. albicans MFC” value [13, 18] of the same molecule?
Answer: -/-/- ((-) = Not active at the highest test concentration of 20 μg/mL)

Question: And the “C. albicans MIC” value [13, 18]?
Answer: -/-/- ((-) = Not active at the highest test concentration of 20 μg/mL)

Question: And the “C. krusei IC50” value (C. krusei (ATCC 6258))?
Answer: -/-/- ((-) = Not active at the highest test concentration of 20 μg/mL)

Question: What about the “C. krusei MFC” value (C. krusei (ATCC 6258)) of the same molecule?
Answer: -/-/- ((-) = Not active at the highest test concentration of 20 μg/mL)

Question: And the “C. krusei MIC” value (C. krusei (ATCC 6258))?
Answer: -/-/- ((-) = Not active at the highest test concentration of 20 μg/mL)

Question: What about the “Cytotoxicity (Transformed THP1 cells) IC50” value (Transformed THP1 cells) of the same molecule?
Answer: 19.5 ± 1.0 µg/mL

Question: And the “Cytotoxicity (Transformed THP1 cells) IC90” value (Transformed THP1 cells)?
Answer: >20 µg/mL

Question: What about the “Leishmania donovani Promastigotes IC50” value [8, 19] of the same molecule?
Answer: 1.38 ± 0.23 µg/mL

Question: And the “Leishmania donovani Promastigotes IC90” value [8, 19]?
Answer: 5.85 ± 0.72 µg/mL

Question: And the “MRSA IC50” value [14]?
Answer: 3.03 µg/mL

Question: And the “MRSA MBC” value [14]?
Answer: 10 µg/mL

Question: What about the “MRSA MIC” value [14] of the same molecule?
Answer: 5.0 µg/mL

Question: And the “S. aureus IC50” value [15]?
Answer: 3.0 µg/mL

Question: What about the “S. aureus MBC” value [15] of the same molecule?
Answer: 10 µg/mL

Question: What about the “S. aureus MIC” value [15] of the same molecule?
Answer: 5.0 µg/mL

Question: What about the “A. fumigatus IC50” value [16, 18] of the same molecule?
Answer: -/-/- ((-) = Not active at the highest test concentration of 20 μg/mL)

Question: And the “A. fumigatus MFC” value [16, 18]?
Answer: -/-/- ((-) = Not active at the highest test concentration of 20 μg/mL)

Question: And the “A. fumigatus MIC” value [16, 18]?
Answer: -/-/- ((-) = Not active at the highest test concentration of 20 μg/mL)

Question: What about the “Leishmania donovani Macrophage-Amastigotes IC50” value [9, 20] of the same molecule?
Answer: 3.08 ± 0.43 µg/mL

Question: And the “Leishmania donovani Macrophage-Amastigotes IC90” value [9, 20]?
Answer: 7.89 ± 1.91 µg/mL

Question: And the “P. falciparum D6 IC50” value ([2]; chloroquine-sensitive clone D6)?
Answer: 0.17 ± 0.035 µg/mL

Question: For `C[C@@H]1[C@H](O)[C@@H](C)/C=C/C=C/C=C/C=C/C=C/C=C/C=C/[C@H](O[C@@H]2O[C@H](C)[C@@H](O)[C@H](N)[C@@H]2O)C[C@@H]2O[C@](O)(C[C@@H](O)C[C@@H](O)[C@H](O)CC[C@@H](O)C[C@@H](O)CC(=O)O[C@H]1C)C[C@H](O)[C@H]2C(=O)O` [Amphotericin B, reference compound], which IC90 [3] is on record?
Answer: 0.97 ± 0.14 µg/mL (≈ 1.05 µM)

Question: And the IC50 ([10]; Cryptococcus neoformans, ATCC90113, read-out: C. neoformans IC50)?
Answer: 0.32 µg/mL (≈ 0.346 µM)

Question: What about the MFC ([10]; Cryptococcus neoformans, ATCC90113, read-out: C. neoformans MFC) of the same molecule?
Answer: 1.25 µg/mL (≈ 1.35 µM)

Question: What about the MIC ([10]; Cryptococcus neoformans, ATCC90113, read-out: C. neoformans MIC) of the same molecule?
Answer: 1.25 µg/mL (≈ 1.35 µM)

Question: What about the IC50 ([13]; Candida albicans, ATCC90028, read-out: C. albicans IC50) of the same molecule?
Answer: 0.13 µg/mL (≈ 0.141 µM)

Question: And the MFC ([13]; Candida albicans, ATCC90028, read-out: C. albicans MFC)?
Answer: 0.63 µg/mL (≈ 0.682 µM)

Question: And the IC50 [7]?
Answer: 3.34 ± 0.41 µg/mL (≈ 3.61 µM)

Question: And the IC90 [7]?
Answer: 8.05 ± 1.33 µg/mL (≈ 8.71 µM)

Question: And the IC50 ([16]; Aspergillus fumigatus, ATCC204305, read-out: A. fumigatus IC50)?
Answer: 0.72 µg/mL (≈ 0.779 µM)

Question: And the MFC ([16]; Aspergillus fumigatus, ATCC204305, read-out: A. fumigatus MFC)?
Answer: 2.5 µg/mL (≈ 2.71 µM)

Question: What about the MIC ([16]; Aspergillus fumigatus, ATCC204305, read-out: A. fumigatus MIC) of the same molecule?
Answer: 1.25 µg/mL (≈ 1.35 µM)

Question: What about the IC50 [9] of the same molecule?
Answer: 0.14 ± 0.02 µg/mL (≈ 0.152 µM)

Question: With `N=C(N)c1ccc(OCCCCCOc2ccc(C(=N)N)cc2)cc1` [Pentamidine, reference compound] as the molecule, how does the “Leishmania donovani Axenic Amastigotes IC50” value [3, 17] read?
Answer: 2.09 ± 0.37 µg/mL

Question: What about the IC90 [3] of the same molecule?
Answer: 14.7 ± 2.2 µg/mL (≈ 43.2 µM)

Question: What about the IC50 [7] of the same molecule?
Answer: > 20 µg/mL

Question: What about the IC90 [7] of the same molecule?
Answer: > 20 µg/mL

Question: And the “Leishmania donovani Promastigotes IC50” value [8, 19]?
Answer: 1.06 ± 0.32 µg/mL

Question: What about the IC90 [8] of the same molecule?
Answer: 3.86 ± 0.41 µg/mL (≈ 11.3 µM)

Question: What about the IC50 [9] of the same molecule?
Answer: 3 µg/mL (≈ 8.81 µM)

Question: And the “Leishmania donovani Macrophage-Amastigotes IC50” value [9, 20]?
Answer: 2.97 ± 0.44 µg/mL
